Laboratory results taken from ChEMBL document CHEMBL1221258, “Biaryl substituted hydantoin compounds as TACE inhibitors” (Bioorg Med Chem Lett, 2010).
pKi: −log10 of the molar value.

How the values were obtained:
[1] = biological target: Disintegrin and metalloproteinase domain-containing protein 17 (Homo sapiens, UniProt P78536); experiment: Inhibition of TACE assessed as inhibition of pro-TNFalpha peptide cleavage
[2] = Oral bioavailability in rat at 10 mg/kg; format: ADME, organism-based; settings: in vivo
Outline: (§1)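 Rats were dosed separately at 3 mg/kg iv and 10 mg/kg po. Reported parameters were AUC (µM h), T1/2 (h), Cl (L/h/kg) and Vss (L/kg) after iv dosing, and AUC, Cmax (µM), Tmax (h) and F% after oral dosing.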

[3] = AUC in rat at 10 mg/kg, po; format: ADME, organism-based; design: dose 10 mg/kg, route oral; settings: plasma
Rattus norvegicus [4] = experiment: AUC in rat at 3 mg/kg, iv; format: ADME, organism-based, Plasma; design: dose 3 mg/kg, route intravenous; settings: in vivo
[5] = biological target: T1, Matrilysin (Homo sapiens) (UniProt P09237); experiment: Inhibition of MMP7
T1 sequence (whole entry): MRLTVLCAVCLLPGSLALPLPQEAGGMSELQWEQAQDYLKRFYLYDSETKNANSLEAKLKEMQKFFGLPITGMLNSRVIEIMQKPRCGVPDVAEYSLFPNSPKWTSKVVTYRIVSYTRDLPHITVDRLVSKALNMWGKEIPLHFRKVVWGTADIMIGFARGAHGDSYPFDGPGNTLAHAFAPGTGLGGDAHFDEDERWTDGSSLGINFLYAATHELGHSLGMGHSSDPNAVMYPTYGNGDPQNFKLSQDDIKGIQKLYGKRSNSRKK

[6] = biological target: Stromelysin-1 (Homo sapiens) (UniProt P08254); experiment: Inhibition of MMP3
Sequence of Stromelysin-1 (Homo sapiens) (P08254 100-477 limits assumed): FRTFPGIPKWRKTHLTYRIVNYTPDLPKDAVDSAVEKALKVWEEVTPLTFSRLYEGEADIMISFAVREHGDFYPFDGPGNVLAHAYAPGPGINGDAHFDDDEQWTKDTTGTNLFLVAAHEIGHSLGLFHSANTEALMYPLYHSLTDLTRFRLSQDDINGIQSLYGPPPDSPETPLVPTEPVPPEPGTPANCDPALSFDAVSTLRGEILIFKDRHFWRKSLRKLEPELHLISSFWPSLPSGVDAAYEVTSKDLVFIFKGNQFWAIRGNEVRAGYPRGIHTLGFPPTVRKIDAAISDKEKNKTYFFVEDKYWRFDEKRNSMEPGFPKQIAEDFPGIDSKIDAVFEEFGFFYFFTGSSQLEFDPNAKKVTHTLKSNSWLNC

[7] = Cmax in rat at 10 mg/kg, po; format: ADME, organism-based; design: dose 10 mg/kg, route oral; settings: in vivo; outline: as §1
[8] = biological target: Collagenase 3 (Homo sapiens) (UniProt P45452); experiment: Inhibition of MMP13
[9] = biological target: T2, Disintegrin and metalloproteinase domain-containing protein 10 (Homo sapiens) (UniProt O14672); experiment: Inhibition of ADAM10
T2 sequence (whole entry): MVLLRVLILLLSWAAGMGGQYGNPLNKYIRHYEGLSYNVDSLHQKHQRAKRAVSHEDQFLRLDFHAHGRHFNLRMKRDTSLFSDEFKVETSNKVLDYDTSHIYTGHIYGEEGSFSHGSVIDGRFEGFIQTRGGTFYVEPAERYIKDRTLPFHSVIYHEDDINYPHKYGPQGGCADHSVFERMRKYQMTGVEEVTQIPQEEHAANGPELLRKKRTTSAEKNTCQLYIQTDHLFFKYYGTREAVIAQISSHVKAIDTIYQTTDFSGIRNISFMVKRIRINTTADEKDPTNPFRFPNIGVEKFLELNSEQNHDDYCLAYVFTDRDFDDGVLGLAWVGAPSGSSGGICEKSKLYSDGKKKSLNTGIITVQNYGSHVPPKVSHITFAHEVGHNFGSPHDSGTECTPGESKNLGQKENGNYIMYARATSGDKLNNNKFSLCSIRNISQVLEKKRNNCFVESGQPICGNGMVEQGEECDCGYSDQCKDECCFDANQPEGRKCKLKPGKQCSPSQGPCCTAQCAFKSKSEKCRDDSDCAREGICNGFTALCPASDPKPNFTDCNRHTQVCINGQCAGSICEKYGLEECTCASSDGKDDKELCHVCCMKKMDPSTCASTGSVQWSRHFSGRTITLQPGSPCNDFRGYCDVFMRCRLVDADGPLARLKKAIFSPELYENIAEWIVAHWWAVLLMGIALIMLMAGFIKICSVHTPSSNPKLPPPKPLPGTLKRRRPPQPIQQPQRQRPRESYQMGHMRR

[10] = biological target: Matrix metalloproteinase-14 (Homo sapiens) (UniProt P50281); experiment: Inhibition of MMP14
Rattus norvegicus [11] = experiment: Clearance in rat at 3 mg/kg, iv; format: ADME, organism-based; design: dose 3 mg/kg, route intravenous; settings: in vivo; outline: as §1
[12] = biological target: 72 kDa type IV collagenase (Homo sapiens) (UniProt P08253); experiment: Inhibition of MMP2
Sequence of 72 kDa type IV collagenase (Homo sapiens) (P08253 110-660 limits assumed): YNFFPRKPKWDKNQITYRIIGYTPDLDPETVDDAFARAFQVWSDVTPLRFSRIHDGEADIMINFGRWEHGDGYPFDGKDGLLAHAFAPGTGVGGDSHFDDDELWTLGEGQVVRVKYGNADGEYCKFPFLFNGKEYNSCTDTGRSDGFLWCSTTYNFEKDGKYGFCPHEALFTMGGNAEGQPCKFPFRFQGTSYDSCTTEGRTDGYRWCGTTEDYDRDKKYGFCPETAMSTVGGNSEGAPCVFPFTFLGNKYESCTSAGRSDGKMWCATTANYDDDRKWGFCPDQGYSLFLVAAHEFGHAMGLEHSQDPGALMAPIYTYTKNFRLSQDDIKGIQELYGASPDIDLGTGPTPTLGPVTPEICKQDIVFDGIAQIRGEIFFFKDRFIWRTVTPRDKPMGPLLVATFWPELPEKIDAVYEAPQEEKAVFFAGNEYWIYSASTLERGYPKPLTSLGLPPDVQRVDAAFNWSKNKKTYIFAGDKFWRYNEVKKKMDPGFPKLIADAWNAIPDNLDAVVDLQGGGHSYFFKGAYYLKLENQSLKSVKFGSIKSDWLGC

Rattus norvegicus [13] = experiment: Half life in rat at 3 mg/kg, iv; format: ADME, organism-based; design: dose 3 mg/kg, route intravenous; settings: in vivo; outline: as §1
[14] = biological target: Matrix metalloproteinase-9 (Homo sapiens) (UniProt P14780); experiment: Inhibition of MMP9
Sequence of Matrix metalloproteinase-9 (Homo sapiens) (P14780 whole entry): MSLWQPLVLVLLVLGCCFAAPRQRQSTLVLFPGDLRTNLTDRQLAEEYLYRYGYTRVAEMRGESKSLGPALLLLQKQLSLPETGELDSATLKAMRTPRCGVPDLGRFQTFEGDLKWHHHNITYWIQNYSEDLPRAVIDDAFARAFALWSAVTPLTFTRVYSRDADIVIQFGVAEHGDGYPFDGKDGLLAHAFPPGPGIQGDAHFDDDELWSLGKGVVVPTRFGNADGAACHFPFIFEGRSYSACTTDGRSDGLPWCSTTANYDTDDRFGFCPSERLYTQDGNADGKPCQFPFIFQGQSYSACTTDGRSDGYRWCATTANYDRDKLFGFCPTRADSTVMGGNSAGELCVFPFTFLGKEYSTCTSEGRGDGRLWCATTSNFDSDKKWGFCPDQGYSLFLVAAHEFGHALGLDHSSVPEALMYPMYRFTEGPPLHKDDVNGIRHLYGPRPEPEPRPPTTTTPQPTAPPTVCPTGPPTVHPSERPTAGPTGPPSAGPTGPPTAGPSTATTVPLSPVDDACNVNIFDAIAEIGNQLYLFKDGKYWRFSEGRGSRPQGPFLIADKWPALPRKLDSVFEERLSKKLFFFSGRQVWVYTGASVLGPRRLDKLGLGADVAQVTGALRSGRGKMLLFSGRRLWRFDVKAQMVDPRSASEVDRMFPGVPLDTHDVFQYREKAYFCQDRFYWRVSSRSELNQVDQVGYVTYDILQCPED

[15] = biological target: T3, Interstitial collagenase (Homo sapiens) (UniProt P03956); experiment: Inhibition of MMP1
T3 sequence (whole entry): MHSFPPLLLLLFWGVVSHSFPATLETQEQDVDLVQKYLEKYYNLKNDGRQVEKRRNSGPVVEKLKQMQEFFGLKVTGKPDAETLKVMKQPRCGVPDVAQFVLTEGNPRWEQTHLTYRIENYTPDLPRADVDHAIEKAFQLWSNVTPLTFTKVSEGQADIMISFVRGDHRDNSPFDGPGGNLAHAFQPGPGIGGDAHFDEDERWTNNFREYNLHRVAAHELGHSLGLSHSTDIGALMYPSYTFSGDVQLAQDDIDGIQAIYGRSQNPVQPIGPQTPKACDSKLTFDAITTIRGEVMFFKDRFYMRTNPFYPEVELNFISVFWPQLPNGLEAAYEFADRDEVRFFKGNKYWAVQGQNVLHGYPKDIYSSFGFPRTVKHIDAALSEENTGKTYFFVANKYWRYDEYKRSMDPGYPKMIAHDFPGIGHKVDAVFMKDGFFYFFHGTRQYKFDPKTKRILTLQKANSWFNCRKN

[16] = Tmax in rat at 10 mg/kg, po; format: ADME, organism-based; design: dose 10 mg/kg, route oral; settings: in vivo; outline: as §1
Rattus norvegicus [17] = experiment: Volume of distribution at steady state in rat at 3 mg/kg, iv; format: ADME, organism-based; design: dose 3 mg/kg, route intravenous; settings: in vivo; outline: as §1

Sequence of Disintegrin and metalloproteinase domain-containing protein 17 (P78536 whole entry, the tested form may be a part): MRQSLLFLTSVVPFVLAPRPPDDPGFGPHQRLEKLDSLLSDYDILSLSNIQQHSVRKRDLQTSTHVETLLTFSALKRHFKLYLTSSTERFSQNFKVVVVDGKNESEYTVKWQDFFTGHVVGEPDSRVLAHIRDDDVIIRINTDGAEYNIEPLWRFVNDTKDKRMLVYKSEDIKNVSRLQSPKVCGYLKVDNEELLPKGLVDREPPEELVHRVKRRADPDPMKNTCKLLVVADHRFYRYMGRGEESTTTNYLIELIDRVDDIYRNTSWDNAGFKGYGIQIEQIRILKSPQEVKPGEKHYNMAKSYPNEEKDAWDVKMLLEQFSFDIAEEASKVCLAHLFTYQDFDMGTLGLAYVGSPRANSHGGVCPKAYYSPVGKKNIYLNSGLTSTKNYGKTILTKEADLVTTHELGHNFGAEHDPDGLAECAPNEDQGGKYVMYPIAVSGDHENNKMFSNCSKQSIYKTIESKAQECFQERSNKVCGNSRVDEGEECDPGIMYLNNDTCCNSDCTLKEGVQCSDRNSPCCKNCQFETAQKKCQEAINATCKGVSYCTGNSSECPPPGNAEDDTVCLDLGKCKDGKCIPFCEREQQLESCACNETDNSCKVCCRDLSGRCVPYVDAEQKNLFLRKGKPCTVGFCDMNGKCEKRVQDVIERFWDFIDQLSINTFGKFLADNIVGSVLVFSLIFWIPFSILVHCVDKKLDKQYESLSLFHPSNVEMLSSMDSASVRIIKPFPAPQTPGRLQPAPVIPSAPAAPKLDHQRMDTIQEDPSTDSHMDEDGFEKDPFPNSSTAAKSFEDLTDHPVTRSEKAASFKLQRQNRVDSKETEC

O=C1NC(=O)[C@](CN2Cc3ccc(F)cc3C2=O)(c2ccc(-c3ccc(=O)[nH]c3)cc2)N1
pKi [1]: 9.70

COc1ccc2c(c1)C(=O)N(C[C@@]1(c3ccc(-c4cccc(-c5csc(C)n5)c4)cc3)NC(=O)NC1=O)C2
pKi [1]: 7.51

COc1ccc2c(c1)C(=O)N(C[C@@]1(c3ccc(-c4nccs4)cc3)NC(=O)NC1=O)C2
pKi [1]: 9.22

COc1ccc2c(c1)C(=O)N(C[C@@]1(c3ccc(-c4ccnc(C)c4)cc3)NC(=O)NC1=O)C2
pKi [1]: 9.30 | bioavailability [2]: 19% | AUC [3]: 13 µM·h | AUC (Rattus norvegicus [4]): 21 µM·h | INH [5]: 30 µM | INH [6]: 434 nM | Cmax [7]: 3.3 µM | INH [8]: 194 nM | INH [9]: 253 nM | INH [10]: 36 nM | CL (Rattus norvegicus [11]): 91.7 mL/min/kg | INH [12]: 86 nM | t1/2 (Rattus norvegicus [13]): 4.4 h | INH [14]: 212 nM | INH [15]: 1740 nM | Tmax [16]: 1.7 h | Vdss (Rattus norvegicus [17]): 0.3 L/kg

COc1ccc2c(c1)C(=O)N(C[C@@]1(c3ccc(-c4cc(-c5ccccc5)no4)cc3)NC(=O)NC1=O)C2
pKi [1]: 7.55

COc1ccc2c(c1)C(=O)N(C[C@@]1(c3ccc(-c4ccnc(N)c4)cc3)NC(=O)NC1=O)C2
pKi [1]: 8.85

O=C1NC(=O)[C@](CN2Cc3ccc(F)cc3C2=O)(c2ccc(-c3ccc(F)cc3F)cc2)N1
pKi [1]: 8.70

COC(=O)c1ccc(-c2ccc([C@]3(CN4Cc5ccc(OC)cc5C4=O)NC(=O)NC3=O)cc2)cc1
pKi [1]: 8.05

COc1ccc2c(c1)C(=O)N(C[C@@]1(c3ccc(-c4cccnc4)cc3)NC(=O)NC1=O)C2
bioavailability [2]: 14.1% | AUC [3]: 9.1 µM·h | AUC (Rattus norvegicus [4]): 19 µM·h | INH [5]: 17.4 µM | INH [6]: 3.61 nM | Cmax [7]: 2.96 µM | INH [8]: 155 nM | INH [9]: 216 nM | INH [10]: 25 nM | CL (Rattus norvegicus [11]): 103 mL/min/kg | t1/2 (Rattus norvegicus [13]): 4.3 h | INH [14]: 124 nM | INH [15]: 655 nM | Tmax [16]: 0.58 h | Vdss (Rattus norvegicus [17]): 0.3 L/kg

COc1ccc2c(c1)C(=O)N(C[C@@]1(c3ccc(C4(C)NC(=O)NC4=O)cc3)NC(=O)NC1=O)C2 (stereo partly drawn)
pKi [1]: 8.59

COc1ccc2c(c1)C(=O)N(C[C@@]1(c3ccc(-c4cnn(C)c4)cc3)NC(=O)NC1=O)C2
bioavailability [2]: 18% | AUC [3]: 22.2 µM·h | AUC (Rattus norvegicus [4]): 36.2 µM·h | INH [5]: > 40 µM | INH [6]: 430 nM | Cmax [7]: 4.45 µM | INH [8]: 202 nM | INH [9]: 187 nM | INH [10]: 19 nM | CL (Rattus norvegicus [11]): 55 mL/min/kg | INH [12]: 24 nM | t1/2 (Rattus norvegicus [13]): 4.4 h | INH [14]: 122 nM | INH [15]: 718 nM | Tmax [16]: 2 h | Vdss (Rattus norvegicus [17]): 0.3 L/kg

O=C1NC(=O)[C@](CN2Cc3ccc(F)cc3C2=O)(c2ccc(-c3ccc(C(F)(F)F)cc3)cc2)N1
pKi [1]: 7.74

COc1ccc2c(c1)C(=O)N(C[C@@]1(c3ccc(Oc4ccc5cnccc5c4)cc3)NC(=O)NC1=O)C2
pKi [1]: 8.10

O=C1NC(=O)[C@](CN2Cc3ccc(F)cc3C2=O)(c2ccc(-c3c[nH]c(=O)c(Cl)c3)cc2)N1
pKi [1]: 10.00

COc1ccc2c(c1)C(=O)N(C[C@@]1(c3ccc(-c4ccc(C(N)=O)cc4)cc3)NC(=O)NC1=O)C2
pKi [1]: 8.52

COc1ccc2c(c1)C(=O)N(C[C@@]1(c3ccc(-c4ccncc4)cc3)NC(=O)NC1=O)C2
pKi [1]: 9.22

COc1ccc2c(c1)C(=O)N(C[C@@]1(c3ccc(-c4cncnc4)cc3)NC(=O)NC1=O)C2
pKi [1]: 9.05

COc1ccc2c(c1)C(=O)N(C[C@@]1(c3ccc(Oc4ccncc4)cc3)NC(=O)NC1=O)C2
pKi [1]: 8.15
